Screening data from PubChem BioAssay.
This excerpt belongs to a sample that is enriched for hits.
T cruzi intra: blocks T. cruzi growth inside host cells | AID 651903 | hit rate 4.9% among 22,000 | intracellular Trypanosoma cruzi in host cells, plate reader | activity score (inhibition), % at 5.01 µM; in the data active = activity score above about 55%; inconclusive = no clear call, values can overlap the other calls;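 also: parasites and compound incubated about four days before reading; 0% = median of neutral control wells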
INS-1E rescue: rescue of cytokine-induced death in INS-1E beta cells; AID 488910; INS-1E cytokine-induced death, ATP luminescence, 48 h; normalised: neutral wells 0, positive control 100; hit rate 0.1% among 20,000; protection from cytokine-induced ATP loss, % at 10 µM;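 active = mean replicate protection from cytokine-induced ATP loss at least 50% and at least 75% of replicates each reaching 50%; inconclusive = meets only one of the two criteria, mean or replicate share; inactive = fails both the mean and replicate share criteria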
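Test system: INS-1E rat cells | Quantity: 8000 cells per well | Medium: Phenol-red-free RPMI with 5% fetal bovine serum | Reagent: Cytokine cocktail of IFN-γ, TNF-α and IL-1β | Doses: One compound concentration, pin transfer | Timing: 48 h co-treatment, 10 min post-lysis read | Technique: Luminescent ATP assay (CellTiter-Glo)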
YB-1 expression: YB-1 expression inhibition. U2OS, qRT-PCR YB-1 vs CDIP delta delta Cp, 16 h; hits give high values; zero = DMSO, each unit about twofold. delta delta Cp (YB-1 minus CDIP) (test concentration not listed). hit rate 0.37% among 30,000. AID 434959;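 active = delta delta Cp rounded down to an integer at or above 3, about 3 SD of DMSO wells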;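 also: higher means less YB-1 transcript or more CDIP transcript relative to DMSO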
* = called active by the depositor.

`CCN=C1SC(CC(=O)Nc2sc3c(c2C(=O)OCC)CCCC3)C(=O)N1CC` (stereo unspecified) gave YB-1 expression -0.12.
`C[C@H](CO)N1C[C@H](C)[C@H](CN(C)Cc2cccc(C(F)(F)F)c2)Oc2ncc(-c3ccc(F)cc3)cc2C1=O` gave T cruzi intra 59* and YB-1 expression 0.35.
`C[C@H](CO)N1C[C@H](C)[C@H](CN(C)Cc2ccc3c(c2)OCO3)Oc2ccc(NC(=O)Nc3ccc(C(F)(F)F)cc3)cc2CC1=O` gave T cruzi intra 74*, INS-1E rescue -35 and YB-1 expression -0.077.
Screening Cc1onc(-c2ccccc2)c1C(=O)NC1C(=O)N2[C@@H]1SC(C)(C)[C@@H]2C(=O)O (stereo partly specified) returned YB-1 expression 0.016.
Screening C[C@@H]1CCCCO[C@@H](CN(C)C(=O)NC2CCCCC2)[C@@H](C)CN([C@H](C)CO)C(=O)c2cc(NC(=O)Nc3ccccc3)ccc2O1 returned T cruzi intra -4, INS-1E rescue -9 and YB-1 expression -0.55.
Screening CN1C(=O)[C@@]2(Cc3ccccc3)SSS[C@]1(CO)C(=O)N2C returned YB-1 expression -0.56.
Screening COc1cccc(S(=O)(=O)N(C)C[C@@H]2Oc3ncc(-c4cccc(C(F)(F)F)c4)cc3C(=O)N([C@H](C)CO)C[C@@H]2C)c1 returned T cruzi intra 57* and YB-1 expression -0.014.
Nc1ncnc2c1cnn2-c1ccccc1 was read as YB-1 expression 3.9*.
For CCOC(=O)CSc1nc2cccnc2s1 the results were YB-1 expression -0.56.
CC[C@H]1OC(=O)[C@H](C)[C@@H](OC2C[C@@](C)(OC)[C@@H](O)[C@H](C)O2)[C@H](C)[C@@H](O[C@@H]2O[C@H](C)C[C@H](N(C)C)[C@H]2O)[C@](C)(O)C[C@@H](C)/C(=N\OCOCCOC)[C@H](C)[C@@H](O)[C@]1(C)O (stereo partly specified) was read as YB-1 expression -0.3.
Screening Cc1ccc(NC(=O)N(C2=NCC(C)(C)S2)c2ccc(F)c(Cl)c2)cc1 returned YB-1 expression -0.013.
C[C@H](CO)N1C[C@H](C)[C@@H](CN(C)Cc2ccc(-c3ccccc3)cc2)Oc2c(NC(=O)c3ccc(-c4nccs4)cc3)cccc2C1=O was read as T cruzi intra 81*, INS-1E rescue -29 and YB-1 expression -0.12.
`Cc1cc(C)c(OC(=O)/C=C/c2cccs2)c(C)c1` gave YB-1 expression -0.37.
For N#Cc1ccc(N2CCCN(C(=S)NC3CCCC3)CC2)nc1 the results were YB-1 expression -0.18.
For CS(=O)c1sc(C(=O)OCc2ccccc2)c2c1C(=O)CC(C)(C)C2 (stereo unspecified) the results were YB-1 expression -0.14.
Screening C[C@@H]1CN([C@@H](C)CO)C(=O)c2cccc(NC(=O)c3nc4ccccc4s3)c2O[C@@H]1CN(C)Cc1ccc(C(=O)Nc2ccccc2N)cc1 returned T cruzi intra inconclusive, INS-1E rescue 30 and YB-1 expression -0.57.
`C[C@H]1CN([C@@H](C)CO)C(=O)c2cccc(NC(=O)c3ccc(-c4nccs4)cc3)c2O[C@H]1CN(C)Cc1ccc(-c2ccccc2)cc1` gave T cruzi intra 66*, INS-1E rescue -49 and YB-1 expression 0.18.
Screening C[C@@H]1CN([C@H](C)CO)C(=O)Cc2cc(NC(=O)Cc3cn(C)c4ccccc34)ccc2O[C@@H]1CN(C)Cc1ccc(Oc2ccccc2)cc1 returned T cruzi intra 65*, INS-1E rescue -55 and YB-1 expression 0.039.
`Cc1noc(C)c1S(=O)(=O)Nc1ccc2c(c1)C(=O)N([C@H](C)CO)C[C@H](C)[C@@H](CN(C)Cc1ccc(Cl)c(Cl)c1)O2` gave T cruzi intra 63*, INS-1E rescue -10 and YB-1 expression -0.026.
`CC(=O)OC[C@]12[C@H](OC(C)=O)[C@H](OC(C)=O)[C@@H]3[C@@H](OC(C)=O)[C@@]14O[C@@]3(C)COC(=O)c1cnccc1CC[C@H](C)C(=O)O[C@@]4(C)[C@@H](O)[C@H](O)[C@@H]2OC(C)=O` gave YB-1 expression -0.61.
For C[C@@H]1CN([C@@H](C)CO)C(=O)Cc2cc(NC(=O)Nc3ccc(C(F)(F)F)cc3)ccc2O[C@@H]1CN(C)CC1CCCCC1 the results were T cruzi intra 77*, INS-1E rescue -46 and YB-1 expression 0.21.
Screening COc1ccc(CN(C)C[C@@H]2Oc3ccc(NS(=O)(=O)c4ccc(Cl)cc4)cc3CC(=O)N([C@@H](C)CO)C[C@@H]2C)cc1 returned T cruzi intra 3, INS-1E rescue 2 and YB-1 expression -0.21.
For COc1ccc(S(=O)(=O)N(C)C[C@@H]2Oc3ccc(NS(=O)(=O)c4ccccc4)cc3CC(=O)N([C@H](C)CO)C[C@H]2C)cc1 the results were T cruzi intra -15, INS-1E rescue 11 and YB-1 expression 0.12.
Screening C[C@H]1CN([C@@H](C)CO)C(=O)c2cc(NC(=O)Nc3ccc(C(F)(F)F)cc3)ccc2O[C@@H]1CN(C)S(=O)(=O)c1ccc(F)cc1 returned T cruzi intra 6, INS-1E rescue -7 and YB-1 expression 0.47.
C[C@H]1CN([C@@H](C)CO)C(=O)c2cccc(NC(=O)CCCCCC(=O)Nc3ccccc3N)c2O[C@H]1CN(C)CC1CCCCC1 was read as T cruzi intra 22, INS-1E rescue -11 and YB-1 expression 0.34.
C[C@H](CO)N1C[C@H](C)[C@H](CN(C)Cc2ccc(C(=O)Nc3ccccc3N)cc2)Oc2ccc(NC(=O)c3ccncc3)cc2CC1=O was read as T cruzi intra 46, INS-1E rescue 27 and YB-1 expression -0.48.
Screening C[C@H](CO)N1C[C@H](C)[C@H](CN(C)C(=O)Nc2ccccc2)Oc2ncc(C#Cc3cccc(F)c3)cc2C1=O returned T cruzi intra 30, INS-1E rescue -13 and YB-1 expression -0.065.
For C=C1C(=O)O[C@@H]2/C=C(\C)[C@@H](OC(=O)C(O)C(C)C)C/C=C(/C)C[C@@H](OC(=O)/C(=C/CO)CO)[C@@H]12 (stereo partly specified) the results were YB-1 expression -0.13.
For C[C@@H]1CN([C@@H](C)CO)C(=O)Cc2cc(NC(=O)Nc3ccc(C(F)(F)F)cc3)ccc2O[C@@H]1CN(C)Cc1ccc(Oc2ccccc2)cc1 the results were T cruzi intra 74*, INS-1E rescue -8 and YB-1 expression 0.32.
Screening C[C@H](CO)N1C[C@H](C)[C@H](CN(C)C(=O)Nc2cccc3ccccc23)Oc2ncc(-c3cccc(F)c3)cc2C1=O returned T cruzi intra 32 and YB-1 expression -0.27.
For C[C@H]1CN([C@@H](C)CO)C(=O)Cc2cc(NC(=O)Nc3cccc4ccccc34)ccc2O[C@@H]1CN(C)Cc1ccccc1 the results were T cruzi intra 58*, INS-1E rescue -16 and YB-1 expression -0.23.
Screening Cc1ccc(S(=O)(=O)Nc2ccc3c(c2)C(=O)N([C@H](C)CO)C[C@H](C)[C@H](CN(C)S(=O)(=O)c2ccc(Cl)cc2)OCCCC[C@@H](C)O3)cc1 returned T cruzi intra inconclusive, INS-1E rescue -35 and YB-1 expression -0.041.
C[C@H]1CN([C@@H](C)CO)C(=O)c2cccc(NC(=O)NC3CCCCC3)c2O[C@H]1CN(C)Cc1ccc(C(=O)Nc2ccccc2N)cc1 was read as T cruzi intra 60*, INS-1E rescue -19 and YB-1 expression -0.14.
